Data set [1] deals with SW480. Nature of the data set: Cytotoxicity in human SW480 cells assessed as reduction in cell viability incubated for 72 hrs by MTS assay. Format: functional, cell-based. As to conditions: SW480, 72 h. In short, it runs like this:
(§1)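 Cells seeded at 5 × 10^3 cells/well, kept overnight at 37 °C, then exposed to inhibitors at various concentrations for 72 h. Viability read with a freshly mixed PMS (0.92 mg/mL) : MTS (2 mg/mL) reagent at 1:19, incubated 3 h at 37 °C, A490 measured. […] Triplicate; mean ± SD.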
(Tetrazolium dyes change colour on reduction, which living cells bring about.)

In the next data set the test system is HCT-116. Put plainly: Cytotoxicity in human HCT-116 cells assessed as reduction in cell viability incubated for 72 hrs by MTS assay. Format: functional, cell-based. As to conditions: HCT-116, 72 h. Summed up:
as §1

The next data set deals with MDA-MB-231. Nature of the data set: Cytotoxicity in human MDA-MB-231 cells assessed as reduction in cell viability incubated for 72 hrs by MTS assay. As to conditions: MDA-MB-231, 72 h. The class given is functional, cell-based. Summed up:
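Triple-negative breast cancer line seeded at 5 × 10^3 cells/well, held overnight at 37 °C, then exposed to inhibitor over a concentration range for 72 h. Viability read out with a fresh 1:19 mix of PMS (0.92 mg/mL) and MTS (2 mg/mL), incubated 3 h at 37 °C, A490 measured.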

In another data set the test system is A549. Nature of the data set: Cytotoxicity in human A549 cells assessed as reduction in cell viability incubated for 72 hrs by MTS assay. Format: functional, cell-based. To be noted: A549, 72 h. Summed up:
as §1

Data set [2] concerns the target T1, beta-catenin-B-cell lymphoma 9 protein complex (Homo sapiens, UniProt P35222).
T1 sequence (P35222 whole entry): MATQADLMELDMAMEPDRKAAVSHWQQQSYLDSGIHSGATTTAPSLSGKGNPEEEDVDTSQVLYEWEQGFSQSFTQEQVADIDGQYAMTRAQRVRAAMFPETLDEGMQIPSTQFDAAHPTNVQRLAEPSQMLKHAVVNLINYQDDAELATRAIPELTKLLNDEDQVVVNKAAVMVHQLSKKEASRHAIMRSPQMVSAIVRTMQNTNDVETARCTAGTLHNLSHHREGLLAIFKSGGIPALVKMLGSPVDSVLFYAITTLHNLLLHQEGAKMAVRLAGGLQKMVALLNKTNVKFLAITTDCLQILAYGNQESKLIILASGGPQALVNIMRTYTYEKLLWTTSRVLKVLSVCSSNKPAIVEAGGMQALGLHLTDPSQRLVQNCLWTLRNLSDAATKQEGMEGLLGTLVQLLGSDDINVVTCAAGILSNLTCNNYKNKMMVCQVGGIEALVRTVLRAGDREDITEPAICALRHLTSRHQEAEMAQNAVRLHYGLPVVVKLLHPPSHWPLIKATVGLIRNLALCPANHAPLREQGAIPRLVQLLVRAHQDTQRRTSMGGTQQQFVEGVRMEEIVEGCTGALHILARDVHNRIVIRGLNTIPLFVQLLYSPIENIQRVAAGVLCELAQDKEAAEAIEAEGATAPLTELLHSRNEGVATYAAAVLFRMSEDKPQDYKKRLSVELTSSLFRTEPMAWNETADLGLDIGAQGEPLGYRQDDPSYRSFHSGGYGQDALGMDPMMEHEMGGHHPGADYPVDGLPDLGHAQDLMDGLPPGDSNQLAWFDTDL
T1 sequence (O00512 whole entry): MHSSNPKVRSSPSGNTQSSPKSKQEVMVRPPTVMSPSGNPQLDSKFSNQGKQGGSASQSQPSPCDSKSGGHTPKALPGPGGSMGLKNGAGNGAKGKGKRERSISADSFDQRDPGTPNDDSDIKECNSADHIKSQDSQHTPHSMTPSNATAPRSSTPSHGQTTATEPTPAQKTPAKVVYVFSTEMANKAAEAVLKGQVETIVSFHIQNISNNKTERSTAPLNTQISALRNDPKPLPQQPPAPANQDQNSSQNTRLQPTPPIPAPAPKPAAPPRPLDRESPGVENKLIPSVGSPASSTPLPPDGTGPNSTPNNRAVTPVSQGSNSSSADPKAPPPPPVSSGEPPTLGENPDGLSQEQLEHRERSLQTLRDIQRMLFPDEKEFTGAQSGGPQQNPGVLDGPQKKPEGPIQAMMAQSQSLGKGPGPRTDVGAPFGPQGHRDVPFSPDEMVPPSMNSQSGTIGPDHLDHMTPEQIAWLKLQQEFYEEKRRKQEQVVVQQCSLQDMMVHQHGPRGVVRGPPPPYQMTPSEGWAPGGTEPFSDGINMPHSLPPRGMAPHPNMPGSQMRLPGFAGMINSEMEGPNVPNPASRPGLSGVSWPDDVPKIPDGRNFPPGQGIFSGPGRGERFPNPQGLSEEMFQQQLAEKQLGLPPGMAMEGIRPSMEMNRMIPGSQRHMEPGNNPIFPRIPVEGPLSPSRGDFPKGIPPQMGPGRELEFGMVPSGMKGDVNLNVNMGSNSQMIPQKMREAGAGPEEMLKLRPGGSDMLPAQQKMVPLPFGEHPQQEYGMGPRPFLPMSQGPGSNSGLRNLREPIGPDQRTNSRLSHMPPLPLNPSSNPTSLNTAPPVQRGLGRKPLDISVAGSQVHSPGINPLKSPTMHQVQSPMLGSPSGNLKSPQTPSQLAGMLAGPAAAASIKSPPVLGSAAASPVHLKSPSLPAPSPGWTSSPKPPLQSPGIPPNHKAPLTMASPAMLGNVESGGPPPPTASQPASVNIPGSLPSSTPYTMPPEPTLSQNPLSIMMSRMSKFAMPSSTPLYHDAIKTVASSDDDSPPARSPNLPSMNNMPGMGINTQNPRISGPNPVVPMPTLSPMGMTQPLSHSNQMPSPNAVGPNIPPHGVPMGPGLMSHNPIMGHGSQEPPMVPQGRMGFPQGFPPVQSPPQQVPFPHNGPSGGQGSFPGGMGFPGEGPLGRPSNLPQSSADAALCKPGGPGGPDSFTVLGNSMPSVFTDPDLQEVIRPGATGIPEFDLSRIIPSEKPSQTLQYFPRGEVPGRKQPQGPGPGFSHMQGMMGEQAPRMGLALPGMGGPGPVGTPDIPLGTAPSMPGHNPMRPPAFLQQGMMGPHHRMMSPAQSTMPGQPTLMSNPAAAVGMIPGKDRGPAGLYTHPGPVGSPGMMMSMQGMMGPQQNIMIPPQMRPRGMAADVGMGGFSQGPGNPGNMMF
Nature of the data set: Inhibition of protein interaction between beta-catenin (unknown origin)/BCL9 in HEK293 cells transfected with beta-catenin assessed as reduction in Wnt/beta-catenin transactivation incubated for 24 hrs by Wnt-responsive TOP-Flash luciferase reporter assay. The class given is cell-based. Summed up:
(§2)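 HEK293 cells were cotransfected using FuGENE6 with 45 ng TOPFlash or FOPFlash reporter, 135 ng pcDNA3.1-β-catenin and 20 ng pCMV-RL normalization reporter. After 24 h in DMEM with 10% FBS at 37 °C, inhibitors or DMSO were added for 24 h. Reporter activity was read with a dual luciferase system, normalized, and compared with DMSO-treated cells. Triplicate.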

The target of data set [3] is T1, beta-catenin-B-cell lymphoma 9 protein complex. Nature of the data set: Inhibition of protein interaction between beta-catenin (unknown origin)/BCL9 in human SW480 cells transfected with beta-catenin assessed as reduction in Wnt/beta-catenin transactivation incubated for 24 hrs by Wnt-responsive TOP-Flash luciferase reporter assay. Format: cell-based. Background: A reporter such as luciferase makes a cellular process visible.

Data set [4] deals with SW480. Nature of the data set: Cytotoxic activity in human SW480 cells at 800 uM incubated for 4 hrs by LDH release assay. The class given is cell-based. To be noted: sw480, 4 h. In short, it runs like this:
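SW480 cells were seeded at 2 × 10^4 cells/well and kept overnight at 37 °C. They were then exposed to a range of inhibitor concentrations for 4 h. LDH in the culture supernatant was measured with a diagnostic kit by absorbance at 490 nm. Percent cytotoxicity was calculated from experimental release against maximum release, with background subtracted. Run in triplicate.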
A general note: LDH in the medium is a marker of cell lysis.

The target in data set [5] is T2, beta-catenin-B-cell lymphoma 9 protein complex (Homo sapiens) (UniProt P35222+O00512). Nature of the data set: Inhibition of protein interaction between beta-catenin (unknown origin)/BCL9 in HEK293 cells transfected with beta-catenin assessed as reduction in Wnt/beta-catenin transactivation incubated for 24 hrs by Wnt-responsive FOP-Flash luciferase reporter assay. The class given is cell-based. Summed up: as §2

Data set [6] is described as follows: Effect on HPRT mRNA expression in human SW480 cells at 5 uM incubated for 24 hrs by qPCR analysis relative to control. Format: ADME, cell-based. As to conditions: read-out: FC. In short, it runs like this:
(§3)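 SW480 cells at 1 × 10^6/mL were treated with inhibitor for 24 h. Total RNA was extracted with TRIzol and cDNA made by first-strand synthesis. SYBR green qPCR used human HPRT primers, with CT values normalised to GAPDH as internal reference. Performed in triplicate.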

The nature of data set [7]: Effect on HPRT mRNA expression in human SW480 cells at 10 uM incubated for 24 hrs by qPCR analysis relative to control. The class given is ADME, cell-based. To be noted: read-out: FC. In short, it runs like this:
as §3

A short description of data set [8]: Effect on HPRT mRNA expression in human SW480 cells at 20 uM incubated for 24 hrs by qPCR analysis relative to control. The class given is ADME, cell-based. To be noted: read-out: FC. In short, it runs like this:
as §3

Data set [9] addresses T2, beta-catenin-B-cell lymphoma 9 protein complex (Homo sapiens). Put plainly: Inhibition of protein interaction between beta-catenin (unknown origin)/BCL9 in human HEK293 cells transfected with beta-catenin assessed as reduction in Wnt/beta-catenin transactivation incubated for 24 hrs by Wnt-responsive FOP-Flash luciferase reporter assay.
Data set [10] is described as follows: Inhibition of protein interaction between C-terminal 6x-histidine tagged full-length beta-catenin (1 to 781 residues) (unknown origin)/N-terminal biotinylated human E-cadherin (824 to 877 residues) incubated for 1 hr by Alpha-screen competitive inhibition assay. Summed up: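 Full-length β-catenin (residues 1–781) with a C-terminal His6 tag was expressed in E. coli BL21(DE3) after IPTG induction at 20 °C. It was purified by Ni-NTA, anion-exchange and size-exclusion chromatography. For the assay, 40 nM β-catenin was preincubated for 30 min at 4 °C with 5 nM biotinylated BCL9 or 10 nM biotinylated E-cadherin. Inhibitor was then added for 1 h at 4 °C, followed by 10 μg/mL donor and acceptor beads for 1 h at 4 °C. IC50 was obtained by nonlinear fit and converted to Ki by the Nikolovska-Coleska method. Triplicate, mean ± SD.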

Active and inactive are the calls of the source. The rule behind the calls is not given here.

Turning to `Cl.Cl.Fc1ccc(-c2cc(-c3ccc4cc(O[C@H]5CCNC5)c(-c5ccc(F)c(F)c5)cc4n3)ccc2O[C@H]2CCNC2)cc1`, the IC50 (commonly the point on the concentration scale where inhibition reaches its midpoint) was 3.6 µM with SW480 [1]; 9.6 µM in the data set with HCT-116; 15 µM with MDA-MB-231; 23 µM in the data set with A549; 26 µM in data set [2]; 12 µM in data set [3]. The Activity result in the data set with SW480 [4] was “Non-Toxic”. The inhibition result in [5] and in data set [9] was “Active” in each case. Moreover, the fold induction at 5 µM in data set [6] stood at 0.369. Further, the fold induction at 10 µM in data set [7] was 0.319. Also, the fold induction at 20 µM in data set [8] stood at 0.0612.
For `Cl.Cl.O=C(Nc1ccc(O[C@@H]2CCNC2)c(-c2cccc(-c3nn[nH]n3)c2)c1)c1ccc(O[C@H]2CCNC2)c(-c2ccc3ccsc3c2)c1`, the Ki (as a rule, the equilibrium dissociation constant of an inhibitor or competing ligand from its target) in data set [10] is more than 915 µM. In addition, the IC50 turned out to be 150 µM in the data set on SW480 [1]; 240 µM with HCT-116; 430 µM with A549; 50 µM in data set [2]; 43 µM in data set [3]. Besides, the Activity result in the data set with SW480 [4] is recorded as “Non-Toxic”. Also, the inhibition result in data set [5] and in data set [9] was “inactive” throughout.
